This is an account of results in ChEMBL document CHEMBL2150909, “Imidazo[1,2-a]pyridines: orally active positive allosteric modulators of the metabotropic glutamate 2 receptor” (J Med Chem, 2012).

pEC50: −log10 of the molar value.

In data set [1] the target is T1, Metabotropic glutamate receptor 2 (Homo sapiens, UniProt Q14416). Briefly: Agonist activity at human mGlu 2 expressed in CHO cells by PAM assay relative to glutamate. In kind it is functional, cell-based. The essentials: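 The assay measured [35S]GTPγS binding to membranes from CHO cells expressing human mGluR2. Cells were butyrate-stimulated (5 mM, 24 h) before membranes were prepared. Membranes were preincubated for 30 min at 30 °C in HEPES pH 7.4 buffer (NaCl, MgCl2, 50 μM GDP) with compound (0.3 nM–50 μM, 11 concentrations) plus EC25 glutamate. [35S]GTPγS (0.1 nM final) was then added for 30 min at 30 °C. Bound label was collected by filtration and counted. Runs were done at least in triplicate with duplicate points, and a four-parameter logistic fit gave the values.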
Target sequence in this assay (Q14416 19-872 limits assumed): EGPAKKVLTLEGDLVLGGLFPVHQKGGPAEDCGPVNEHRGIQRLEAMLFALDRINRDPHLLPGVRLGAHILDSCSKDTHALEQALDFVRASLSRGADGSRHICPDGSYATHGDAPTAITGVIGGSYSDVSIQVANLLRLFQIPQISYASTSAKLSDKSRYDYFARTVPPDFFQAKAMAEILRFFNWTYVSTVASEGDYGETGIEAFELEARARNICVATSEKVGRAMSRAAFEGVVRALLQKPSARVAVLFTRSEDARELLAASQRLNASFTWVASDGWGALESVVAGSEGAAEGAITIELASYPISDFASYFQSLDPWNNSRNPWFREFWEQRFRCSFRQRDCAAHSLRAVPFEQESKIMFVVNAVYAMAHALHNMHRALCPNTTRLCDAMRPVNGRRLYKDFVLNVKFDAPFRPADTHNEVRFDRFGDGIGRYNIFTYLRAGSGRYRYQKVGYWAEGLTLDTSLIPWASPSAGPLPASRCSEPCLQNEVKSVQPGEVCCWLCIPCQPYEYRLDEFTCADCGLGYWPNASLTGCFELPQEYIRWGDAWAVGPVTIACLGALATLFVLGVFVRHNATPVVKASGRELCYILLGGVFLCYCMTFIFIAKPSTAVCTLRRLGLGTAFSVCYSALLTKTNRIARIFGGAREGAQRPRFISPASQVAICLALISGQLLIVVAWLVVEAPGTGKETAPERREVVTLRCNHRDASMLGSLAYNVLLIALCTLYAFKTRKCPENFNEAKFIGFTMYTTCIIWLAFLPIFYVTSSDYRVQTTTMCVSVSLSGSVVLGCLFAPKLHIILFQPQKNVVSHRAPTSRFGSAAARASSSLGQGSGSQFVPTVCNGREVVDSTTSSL

Data set [2] in a line: Metabolic stability of Sprague-Dawley rat liver microsomes assessed as compound metabolized at 5 uM after 15 mins. In kind it is ADME, Microsome. Conditions: read-out: Drug metabolism. A digest of the protocol:
(§1)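 Test compound at 5 μM incubated 15 min with rat or human liver microsomes; read-out is percent of compound metabolized.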
A general note: Microsomes from liver hold many membrane-bound enzymes, among them those of drug oxidation.

Data set [3] concerns the target T1, Metabotropic glutamate receptor 2. The data set is described as follows: Agonist activity at human mGlu 2 expressed in CHO cells assessed as [35S]GTPgammaS binding by liquid scintillation analysis. In kind it is functional, cell-based. The essentials: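 Membranes from butyrate-stimulated (5 mM, 24 h) CHO cells expressing human mGlu2. Preincubated 30 min at 30 °C in HEPES pH 7.4 with NaCl, MgCl2, 50 μM GDP and saponin; modulator 0.3 nM–50 μM, no added glutamate. [35S]GTPγS 0.1 nM final, 30 min at 30 °C, filtered, scintillation counted. Nonspecific binding defined with cold GTP; 11 concentrations in duplicate, ≥3 curves.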
In general terms: GTPγS resists hydrolysis and so accumulates on activated G proteins.
Target sequence in this assay (Q14416 whole entry): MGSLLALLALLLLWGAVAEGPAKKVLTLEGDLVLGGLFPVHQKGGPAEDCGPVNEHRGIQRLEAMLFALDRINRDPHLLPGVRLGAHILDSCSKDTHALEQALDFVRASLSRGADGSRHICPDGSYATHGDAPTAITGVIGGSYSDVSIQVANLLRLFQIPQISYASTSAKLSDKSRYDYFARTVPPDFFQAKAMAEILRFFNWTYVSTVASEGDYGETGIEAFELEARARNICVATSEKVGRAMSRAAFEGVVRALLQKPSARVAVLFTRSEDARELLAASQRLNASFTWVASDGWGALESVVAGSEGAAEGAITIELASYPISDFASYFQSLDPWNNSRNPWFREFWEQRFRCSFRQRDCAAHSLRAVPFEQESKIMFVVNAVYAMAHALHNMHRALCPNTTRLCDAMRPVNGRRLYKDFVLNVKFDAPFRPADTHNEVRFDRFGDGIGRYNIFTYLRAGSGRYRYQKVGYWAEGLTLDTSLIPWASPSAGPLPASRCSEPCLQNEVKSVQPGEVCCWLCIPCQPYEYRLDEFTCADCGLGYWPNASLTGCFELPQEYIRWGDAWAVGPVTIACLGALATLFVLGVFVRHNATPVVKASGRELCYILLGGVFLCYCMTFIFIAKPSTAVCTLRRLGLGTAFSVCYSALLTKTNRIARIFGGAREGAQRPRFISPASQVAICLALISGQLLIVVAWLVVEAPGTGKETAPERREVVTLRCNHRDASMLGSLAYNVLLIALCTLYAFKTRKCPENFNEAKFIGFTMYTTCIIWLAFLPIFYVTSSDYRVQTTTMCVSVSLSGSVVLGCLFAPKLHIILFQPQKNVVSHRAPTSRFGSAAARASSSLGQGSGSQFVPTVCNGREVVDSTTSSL

Data set [4] can be described thus: Metabolic stability of human liver microsomes assessed as compound metabolized at 5 uM after 15 mins. In kind it is ADME, Microsome. The following applies: read-out: Drug metabolism. A digest of the protocol:
as §1

Consider `N#Cc1c(-c2ccc3c(c2)OCCN3)ccn2c(CC(F)(F)F)cnc12`, for which the Emax (in general, the size of the effect at its maximum, as opposed to the concentration needed) in data set [1] worked out at 232%. Also, the metabolised at 0.25 h, 5 µM in data set [2] was 100%; in data set [4], 45%. In addition, in data set [3], the pEC50 (as a rule, −log10 of the EC50, conventionally taken in molar units) was 5.78.
The matching figures for `N#Cc1c(-c2ccc(OC3CCOCC3)c(Cl)c2)ccn2c(CC(F)(F)F)cnc12`: 173%, 50%, 29% and 6.21.
Compound `N#Cc1c(-c2ccc(NC3CCOCC3)c(Cl)c2)ccn2c(CC(F)(F)F)cnc12` showed an Emax in data set [1] of 307%. The metabolised at 0.25 h, 5 µM in data set [2] came to 36%; in data set [4], 21%.
`Cn1ccc2cc(-c3ccn4c(CC(F)(F)F)cnc4c3C#N)cc(Cl)c21` showed an Emax in data set [1] of 184%. For the same compound, the metabolised at 0.25 h, 5 µM came to 62% in data set [2] and 51% in data set [4]. Further, in data set [3], the pEC50 is 6.92.
In data set [1], `N#Cc1c(-c2cc(Cl)c3c(ccn3CC3CC3)c2)ccn2c(CC(F)(F)F)cnc12` registered an Emax of 200%. Besides, the metabolised at 0.25 h, 5 µM in data set [2] came out at 74%; in data set [4], 19%.
In data set [1], `N#Cc1c(-c2ccc3c(c2)OCCNC3)ccn2c(CC(F)(F)F)cnc12` came in with an Emax of 105%.
On the same count and under the same terms, next, `N#Cc1c(-c2ccc(N3CCOCC3)c(Cl)c2)ccn2c(CC(F)(F)F)cnc12`: 167%.
Take `N#Cc1c(-c2cc(Cl)c3[nH]ccc3c2)ccn2c(CC(F)(F)F)cnc12`: the Emax in data set [1] was determined as 277%. Besides, the metabolised at 0.25 h, 5 µM in data set [2] came out at 49%; in data set [4], 35%. Moreover, the pEC50 in data set [3] is 6.49.
`Cn1ccc2cc(-c3ccn4c(CC(F)(F)F)cnc4c3C#N)ccc21` showed an Emax in data set [1] of 154%. For the same compound, the figures for the metabolised at 0.25 h, 5 µM in data set [2] and in data set [4] were 55% and 28%, respectively.
In data set [1], `N#Cc1c(-c2ccc3c(ccn3CC3CC3)c2)ccn2c(CC(F)(F)F)cnc12` showed an Emax of 230%. In addition, the metabolised at 0.25 h, 5 µM in data set [2] stood at 40%; in data set [4], 24%. Moreover, in data set [3], the pEC50 was 6.72.
For the compound `FC(F)(F)Cc1cnc2c(Cl)c(-c3cc(Cl)c4c(ccn4CC4CC4)c3)ccn12`, in data set [1], the Emax is 193%. In addition, the metabolised at 0.25 h, 5 µM turned out to be 70% in data set [2] and 1% in data set [4].
